# Screening results as filed in PubChem BioAssay.
# Shown are actives, neighbours in structure and some others; about 3.1% of the full set was active somewhere.
# rRNA inh HTS – selective bacterial rRNA inhibition in E. coli | E. coli WT GFP vs humanized-ribosome RFP mutants, fluorescence, 24 h; stronger effect = lower value; DMSO median 0, no signal -100 | GFP signal change (wild-type ribosome), % (concentration not given with the values) | 350,000 compounds, 1.6% hits | AID 720706;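 active = significant combined selectivity score with lowered wild-type GFP, culture density cut under 30%, mutant RFP and density less affected; inactive = any of these conditions unmet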
# Cneo AK release – Cryptococcus neoformans lysis via adenylate kinase release; C. neoformans lysis, adenylate kinase release luminescence, 4 h; normalised: neutral wells 0, clomiphene wells 100; 360,000 compounds, 0.2% hits; lysis activity, % at 15 µM;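 active = mean lysis activity across replicates of at least 80%, whatever share of replicates individually reach that level; inactive = mean lysis activity below 80%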
#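 Assay system: log-phase C. neoformans yeast / Quantity: yeast cell density of 5 × 10^6 cells/mL / Medium: fresh YPD growth medium / Compound: single dose / Timing: static 4 h at 37 °C with compound, 1 h detection / Measured by: adenylate kinase release luminescence / Read-out: lysis from increased AK signal / Benchmarks: Clomiphene as positive lysis control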
# miR-122 sensor – blocks miR-122 activity in Huh7 sensor cells. Huh7 miR-122 Renilla luciferase sensor, 48 h; neutral wells = 0, positive control = 100. activation (reporter increase), % at 12.5 µM. AID 602342. 340,000 compounds, 0.3% hits;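 active = mean replicate activation score at least 90 and every replicate individually at or above 90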;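 note: higher luciferase means less miR-122 activity so hits act as miR-122 inhibitors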
# Env fusion inh – HIV envelope-mediated fusion inhibition. HeLa-JRFL Env/CEM21 cell fusion, luciferase. inhibition, % at 12.3 µM. 360,000 compounds, 1.1% hits;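 active = mean replicate inhibition score of at least 50 and every replicate individually at or above 50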;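 note: 0% = plate neutral controls and 100% = maraviroc near 300 nM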
# CFTR F508del cor – CFTR F508del correction in bronchial cells; AID 720511; CFBE cells, YFP halide quenching; stimulated with forskolin plus potentiator P3; % fluorescence drop versus neutral controls; activity (quench increase), % at 7.58 µM; 350,000 compounds, 0.36% hits;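 active = mean added fluorescence quench of at least 8% versus neutral control, with both replicates also reaching 8%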;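 note: cells transiently co-express mutant CFTR-F508del with the halide-sensitive YFP; corrector assay measuring rescue of mutant channel to the surface after 24 h compound exposure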
# INS-1E GSIS act – primary screen for activators of insulin secretion dependent on glucose, INS-1E cells, GLuc reporter luminescence; activation, % at 16.6 µM; 370,000 compounds, 0.61% hits; INS-1E GLuc reporter insulin secretion, 2-3 h;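 active = lowest replicate activation of at least 40%, so every replicate reaches that level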;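 note: 0% = median of neutral control wells and 100% = median of IBMX positive control wells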
# * hit, by the source's call; nt = no result given; [ ] = dose if it differs, or a comment.
SMILES,rRNA inh HTS,Cneo AK release,miR-122 sensor,Env fusion inh,CFTR F508del cor,INS-1E GSIS act
Nc1nc(N)c2cc(Sc3ccc4ccccc4c3)ccc2n1,-42.9,5.1,2.8,23.7,-2.1,nt
Cc1ccc(NC(=O)OCCN2CCN(S(=O)(=O)c3ccc(C)cc3)CCC2=O)cc1,-17.6,-0.2,0.9,-23.3,1.7,-22.0
O=C(CCN1CCOCC1)c1ccc2c(c1)OCCO2,nt,0.2,-2.7,nt,nt,47.6*
Cn1c(C(=O)NCc2ccc3c(c2)OCO3)cc2sccc21,nt,-3.8,2.7,-25.9,nt,3.3
C[C@@H]1Cn2cnc(C(=O)N(C)Cc3ccccc3)c2C(=O)N1,14.7,nt,nt,-38.9,0.3,4.4
COc1ccc(NC(=O)C2CCN(c3nc(C)nc4c3CCC4)CC2)cc1,nt,7.2,-7.6,54.2*,nt,nt
NC(=O)c1cc([N+](=O)[O-])ccc1NCc1ccc(N)cc1,0.1,0.5,0.0,70.7*,1.1,3.1
COCCn1c(=S)[nH]c2cc(C(=O)N3CCN(Cc4ccc5c(c4)OCO5)CC3)ccc2c1=O,nt,0.8,0.0,86.4*,nt,nt
CCN(CC(=O)Nc1ccccc1SC)Cc1nc2ccccc2c(=O)[nH]1,-8.8,-6.2,-6.3,8.1,2.2,10.2
O=C(CCn1c(=O)oc2ccccc21)N(Cc1ccccc1)c1ccccc1,-23.2,-0.2,0.5,27.0,-0.8,-21.5
Cn1cc(CC(=O)Nc2cccc(C#N)c2)c2ccccc21,nt,0.1,138.3*,nt,nt,nt
CC(Cc1ccccc1)NC(=S)CN1CCCC1=S (stereo not given),-21.0*,nt,nt,-0.7,-4.1,nt
CN(C)C(=O)c1ccc(-c2ccc([C@H]3[C@H]4CN(CCC(F)(F)F)CCCCN4[C@H]3CO)cc2)cc1,1.0,85.2*,54.1[16.7 µM],nt,0.5,-4.3
COCC(=O)N(C)C[C@@H]1Oc2ncc(C#Cc3ccccc3)cc2C(=O)N([C@@H](C)CO)C[C@H]1C,2.8,-2.2,-3.0[16.7 µM],0.2[16.7 µM],1.1,14.2
C[C@H](CO)N1C[C@H](C)[C@@H](CN(C)Cc2ccc(C(F)(F)F)cc2)Oc2c(NC(=O)C3CCCCC3)cccc2C1=O,2.0,4.4,121.7*[16.7 µM],nt,0.4,-40.5
CCS(=O)(=O)N1CCCCN2[C@@H](CO)[C@@H](c3ccc(-c4ccccc4C)cc3)[C@@H]2C1,5.8,-0.8,3.8[16.7 µM],nt,1.6,-20.2
COc1ccc(-c2cnnn2-c2ccc(N)cc2)cc1OC,nt,0.8,2.0,-15.2,nt,53.4*
CCOc1ccc(NS(=O)(=O)c2ccc(-c3cnc(C4CC4)o3)cc2)cc1,-37.0,14.6,nt,-54.9,1.4,-20.2
CN1c2ccc(-c3ccccc3F)cc2[C@@H]2[C@@H](CCN2C(=O)NC2CCCC2)[C@@H]1CO,-17.8,0.2,0.3[16.7 µM],nt,1.2,-2.1
COc1ccc(N2CCN(C(=O)c3ccccc3)CC2)c([N+](=O)[O-])c1,-22.6*,1.8,4.9,9.9,-0.6,2.3
O=C(CC(F)(F)F)N1C[C@H]2[C@@H](c3ccccc31)[C@@H](CO)N2C(=O)c1ccncc1,2.0,-5.8,0.0[16.7 µM],nt,-2.3,5.7
CCN1[C@@H]2c3ccc(/C=C/c4ccccc4)c(=O)n3C[C@H]1[C@H](CO)[C@H]2C(=O)NC1Cc2ccccc2C1,-4.0,nt,nt,nt,1.5,-6.7
Cc1ccc(-c2cnc3c(c2)C(=O)N([C@@H](C)CO)C[C@@H](C)[C@H](CN(C)CC2CCCCC2)O3)cc1,1.3,-2.2,-23.6[16.7 µM],nt,1.1,13.9
O=C(N/N=C/c1ccco1)c1cc(-c2ccc3ccccc3c2)n[nH]1,nt,-1.8,4.1,nt,nt,82.7*
COc1cc2c3nnc(-c4ccccc4)c-3cn(Cc3ccccc3F)c2cc1OC,nt,nt,nt,-31.8,nt,97.9*
O=C(NCC[C@@H]1CC[C@H](NC(=O)C2CCCC2)[C@@H](CO)O1)c1ccc(F)cc1,-0.8,1.8,21.6[16.7 µM],3.2[16.7 µM],5.4,1.1
